Results from different studies.
Protocols differ between the studies behind these lines.
Target: Serine/threonine-protein kinase SIK3 (SIK3, Homo sapiens, UniProt Q9Y2K2)

| Compound | assay | conditions | remaining binding |
| --- | --- | --- | --- |
| O=C(NCC1CCOCC1)c1n[nH]cc1NC(=O)c1c(F)cccc1F | binding, competition with immobilised ligand | 1 µM | 88% |
| CNC(=O)[C@@H]1CC[C@@H](n2c(-c3ccc4cnccc4c3)nc3ccc(C(=O)NCc4cccc(C(N)=O)c4)cc32)C1 | binding, competition with immobilised ligand | 1 µM | 88% |
| CCC(=O)N[C@@H]1CC[C@H](C(=O)N(C)c2ccc(-c3nc4ccccc4o3)cc2)C1 | cell-free assay, competition with immobilised ligand | 1 µM | 100% |
| COc1ncc2cc3ccccc3nc2c1C#N | cell-free assay, competition with immobilised ligand | 5 µM | 88% |
| c1cnn2ncc(-c3ccnc(N4CCC45COC5)n3)c2c1 | binding | 1 µM | 70% |
| O=C(c1ccc(Nc2ncc(Cl)c(-c3ccc(Cl)s3)n2)cc1)N1CCC(N2CCCC2)CC1 | binding, competition with immobilised ligand | 1 µM | 84% |
| CC(=O)Nc1c(C(C)=O)c(=O)n(C)c2nc(-c3ccc(Cl)cc3Cl)c(-c3ccc(Cl)cc3)cc12 | cell-free assay, competition with immobilised ligand | 1 µM | 100% |
| O=C(NCCCN1CCOCC1)c1ccc(Nc2nccc(-c3cc4ccccc4s3)n2)cc1 | binding, competition with immobilised ligand | 1 µM | 95% |
| c1cncc(-c2cccc(Nc3nccc(NC4CCCCC4)n3)c2)c1 | binding, competition with immobilised ligand | 10 µM | 83% |
| COc1ccnn2ncc(-c3ccnc(N(C)C)n3)c12 | binding | 1 µM | 78% |
| O=C(O)[C@H]1[C@H](Cn2nnc3ccccc3c2=O)CC[C@@H]1C(=O)c1ccc(OCCC2CCOCC2)cc1 | cell-free assay, competition with immobilised ligand | 1 µM | 61% |
| N[C@@H]1CCN(c2nccc(-c3cnn4ncccc34)n2)C1 | binding | 1 µM | 100% |
| CCS(=O)(=O)c1cc2cc(C[C@](O)(CC(C)(C)c3ccc(F)cc3C(N)=O)C(F)(F)F)[nH]c2cn1 | cell-free assay, competition with immobilised ligand | 1 µM | 85% |
| CN(c1nccc(-c2cnn3ncccc23)n1)C1CC1 | binding | 1 µM | 100% |
| CN(C)CC#Cc1ccc(OCCCc2sc(N3CCc4cccc(C(=O)Nc5nc6ccccc6s5)c4C3)nc2C(=O)O)c(F)c1 | cell-free assay, competition with immobilised ligand | 1 µM | 77% |
| C[C@@H]1CCN(c2nccc(-c3cnn4ncccc34)n2)C1 | binding | 1 µM | 31% |
| NS(=O)(=O)c1cc(NC(=O)Cc2ccccc2)ccc1Oc1cccc(Cl)c1 | cell-free assay, competition with immobilised ligand | 1 µM | 87% |
| FC(F)(F)Oc1cccc(-c2cnc3ccc(-c4ccncc4)nn23)c1 | cell-free assay, competition with immobilised ligand | 5 µM | 66% |
| CN(C)c1nccc(-c2cnn3ncccc23)n1 | binding | 1 µM | 99% |
| O=C(NCCCN1CCOCC1)c1ccc(Nc2ncc(Cl)c(-c3ccc(Cl)s3)n2)cc1 | binding, competition with immobilised ligand | 1 µM | 97% |
